We go through one compound from ChEMBL document CHEMBL4014329, “Selective Inhibition of Escherichia coli RNA and DNA Topoisomerase I by Hoechst 33258 Derived Mono- and Bisbenzimidazoles” (J Med Chem, 2017).

≈ marks a conversion by molar mass, not a printed value. Calls of active or inactive are those of the source.

The nature of assay [1]: Inhibition of Escherichia coli DNA topoisomerase 1 using plasmid pBAD-GFPuv as substrate after 15 mins by agarose gel electrophoresis. An outline of the steps:
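E. coli topoisomerase I at 6 nM relaxing 150 ng supercoiled pBAD-GFPuv. 15 min at 37 °C, phenol-stopped, 1% agarose gel, ethidium stain. IC50 is the concentration leaving 50% DNA supercoiled; three independent determinations.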

Assay [2] is described as follows: Binding affinity to dA60.dT60 B-DNA duplex (unknown origin) assessed as change in melting temperature at 10 uM by UV-vis spectrophotometric analysis. In outline:
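UV melting of dA60·dT60 at 1 μM/duplex with compound at 10 μM. Buffer 10 mM sodium cacodylate, 0.1 mM EDTA, 100 mM NaCl, pH 7.0; duplex pre-annealed from 95 °C. Compound stocks in DMSO diluted into buffer. Heating at 0.2 °C/min, monitored at 260 nm, points every 1.0 °C; Tm taken from derivatives.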

The test system of another assay is Enterococcus faecalis. The experiment in a line: Antibacterial activity against Enterococcus faecalis ATCC 29212 after 24 hrs by microbroth dilution method. Conditions: ATCC 29212, 24 h. Type of assay: functional. In outline: (§1)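 Microbroth dilution per CLSI guidelines. Organisms grown in Mueller−Hinton broth at 37 °C with shaking to log phase, pelleted, resuspended in 0.85% saline to OD625 0.1. Final inoculum 5 × 10^5 CFU/mL; triplicate; 24 h at 37 °C. OD625 read; MIC = lowest concentration completely inhibiting growth versus untreated controls.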

Assay [3] has as its system Escherichia coli. The experiment in a line: Inhibition of Escherichia coli RNA topoisomerase-1 using circular RNA as substrate 10 uM after 1.5 hrs by SDS-PAGE analysis. In outline:
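10 nM E. coli topoisomerase I premixed with reaction buffer and inhibitor diluted in DMSO, then circular RNA substrate added; 1.5 h incubation. Stopped with proteinase K/SDS/EDTA buffer. Trefoil RNA knot product separated from circular substrate on 15% TBE−urea gels and detected by phosphorimaging. DMSO-only control included.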

Assay [4] deals with Escherichia coli. Put plainly: Inhibition of Escherichia coli DNA gyrase using relaxed plasmid pBAD-GFPuv as substrate after 30 mins by agarose gel electrophoresis.
The subject of assay [5] is Staphylococcus aureus. The experiment in a line: Antibacterial activity against Staphylococcus aureus ATCC 33591 after 24 hrs by microbroth dilution method. Conditions: ATCC 33591, 24 h. It is filed as functional. In outline:
as §1

Another assay relates to Shigella flexneri. The experiment in a line: Antibacterial activity against Shigella flexneri 2457NR517 after 24 hrs by microbroth dilution method. It is filed as functional. Conditions: 2457NR517, 24 h. In outline: (§2)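 Mueller-Hinton broth cultures grown at 37 °C with shaking to log phase, pelleted, resuspended in 0.85% saline to OD625 0.1. Broth microdilution per CLSI guidelines, final inoculum 5 × 10^5 CFU/mL, in triplicate, 24 h at 37 °C. Growth read as OD625. MIC is the lowest concentration giving complete growth inhibition versus untreated controls.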
Background: In broth dilution the organism is exposed to a series of concentrations in liquid medium.

The subject of another assay is Klebsiella pneumoniae. The experiment in a line: Antibacterial activity against Klebsiella pneumoniae NR15410 after 24 hrs by microbroth dilution method. Conditions: NR15410, 24 h. Type of assay: functional. An outline of the steps: as §1
For assay [6], the system named is Staphylococcus epidermidis. Put plainly: Antibacterial activity against Staphylococcus epidermidis ATCC 12384 after 24 hrs by microbroth dilution method. Conditions: ATCC 12384, 24 h. Type of assay: functional. An outline of the steps:
as §1

The next assay relates to Enterobacter cloacae. Put plainly: Antibacterial activity against Enterobacter cloacae ATCC 13047 after 24 hrs by microbroth dilution method. Type of assay: functional. Conditions: ATCC 13047, 24 h. In outline: as §1
In assay [7] the test system is Staphylococcus aureus. Put plainly: Antibacterial activity against Staphylococcus aureus ATCC 29213 after 24 hrs by microbroth dilution method. Conditions: ATCC 29213, 24 h. It is filed as functional. An outline of the steps:
as §1

Assay [8] relates to Staphylococcus aureus. Put plainly: Antibacterial activity against methicillin-resistant Staphylococcus aureus A960649 after 24 hrs by microbroth dilution method. Type of assay: functional. Conditions: A960649, 24 h. In outline:
as §2

The next assay relates to Acinetobacter baumannii. The experiment in a line: Antibacterial activity against Acinetobacter baumannii ATCC 19606 after 24 hrs by microbroth dilution method. Conditions: ATCC 19606 = CIP 70.34 = JCM 6841, 24 h. It is filed as functional. An outline of the steps:
as §1

A short description of assay [9]: Binding affinity to dA60.dT60 B-DNA duplex (unknown origin) assessed as induction of biphasic transition at <5 uM by UV-vis spectrophotometric analysis.
A further assay deals with Pseudomonas aeruginosa. Put plainly: Antibacterial activity against Pseudomonas aeruginosa ATCC 27853 after 24 hrs by microbroth dilution method. Type of assay: functional. Conditions: ATCC 27853, 24 h. In outline: as §1
A short description of assay [10]: Cytotoxicity against human PCS-201-010 cells after 48 hrs by SRB assay. It is filed as cell-based. Conditions: PCS-201-010, 48 h. An outline of the steps: (§3)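 Cells cultured per ATCC protocols, seeded and grown 24 h (37 °C, 5% CO2), then treated in triplicate at final 20, 10, 5, 2.5, 1.25, 0.625 and 0.0625 μM for 48 h. Fixed with cold TCA (16% final, 4 °C, 1 h), stained with SRB in 1% acetic acid, dye solubilized in 10 mM Tris base, A560 read. IC50 derived; study in duplicate.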

Assay [11] has as its system Escherichia coli. Put plainly: Antibacterial activity against Escherichia coli ATCC 25922 after 24 hrs by microbroth dilution method. Type of assay: functional. Conditions: ATCC 25922, 24 h. An outline of the steps:
as §1

The next assay deals with T1, DNA topoisomerase 1 (Homo sapiens, UniProt P11387).
T1 sequence (P11387 whole entry): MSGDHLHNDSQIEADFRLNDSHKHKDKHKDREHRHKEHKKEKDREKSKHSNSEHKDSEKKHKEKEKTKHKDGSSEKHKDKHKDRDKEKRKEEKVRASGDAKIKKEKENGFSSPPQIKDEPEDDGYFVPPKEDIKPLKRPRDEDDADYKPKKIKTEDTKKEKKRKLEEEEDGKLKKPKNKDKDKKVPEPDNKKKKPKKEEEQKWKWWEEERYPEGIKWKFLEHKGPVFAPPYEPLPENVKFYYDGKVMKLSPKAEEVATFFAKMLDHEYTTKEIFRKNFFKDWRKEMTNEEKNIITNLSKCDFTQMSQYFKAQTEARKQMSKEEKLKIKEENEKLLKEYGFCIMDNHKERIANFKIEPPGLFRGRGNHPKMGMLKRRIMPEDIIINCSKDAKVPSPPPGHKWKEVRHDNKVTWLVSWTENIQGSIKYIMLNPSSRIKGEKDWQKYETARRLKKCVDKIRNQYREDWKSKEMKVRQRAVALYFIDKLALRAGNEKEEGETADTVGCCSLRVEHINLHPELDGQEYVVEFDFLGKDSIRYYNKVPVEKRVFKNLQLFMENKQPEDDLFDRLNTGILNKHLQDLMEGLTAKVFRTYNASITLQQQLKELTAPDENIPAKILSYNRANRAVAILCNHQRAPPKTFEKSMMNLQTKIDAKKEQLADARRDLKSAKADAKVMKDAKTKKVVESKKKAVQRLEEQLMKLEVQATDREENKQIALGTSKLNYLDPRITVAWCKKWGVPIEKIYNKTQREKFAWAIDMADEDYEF
The experiment in a line: Inhibition of human DNA topoisomerase 1 using plasmid pBAD-GFPuv as substrate after 30 mins by agarose gel electrophoresis.

The test system of the next assay is DU-145. The experiment in a line: Cytotoxicity against human DU145 cells after 48 hrs by SRB assay. Conditions: Homo sapiens, DU-145, 48 h. Type of assay: cell-based. An outline of the steps:
as §3
(In general: Sulforhodamine B stains cellular protein and so reports cell mass.)

Assay [12] concerns Staphylococcus aureus. Put plainly: Antibacterial activity against methicillin-resistant Staphylococcus aureus 33591 after 24 hrs by microbroth dilution method. It is filed as functional. Conditions: Staphylococcus aureus, 33591, 24 h. An outline of the steps:
as §2

In assay [13] the test system is Escherichia coli. Put plainly: Antibacterial activity against Escherichia coli K-12 after 24 hrs by microbroth dilution method. It is filed as functional. Conditions: K-12, 24 h. An outline of the steps:
as §1

A further assay has as its system Enterococcus faecium. Put plainly: Antibacterial activity against Enterococcus faecium BM4105RF after 24 hrs by microbroth dilution method. Type of assay: functional. An outline of the steps: as §2
For the next assay, the system named is Citrobacter freundii. Put plainly: Antibacterial activity against Citrobacter freundii 4747CFAA after 24 hrs by microbroth dilution method. It is filed as functional. In outline: as §1

Turning to `C#CCOCCCCCCCCCCCCOc1ccc(-c2nc3ccc(-c4nc5ccc(N6CCN(C)CC6)cc5[nH]4)cc3[nH]2)cc1`, the IC50 (as a rule, the point on the concentration scale where inhibition reaches its midpoint) was 4 µM in assay [1], over 10 µM in assay [10], over 50 µM at DNA topoisomerase 1 and over 10 µM in the assay on DU-145. Also, in assay [2], the ΔTm (in general, the shift of the melting midpoint relative to a reference) turned out to be 1.2 °C. Besides, the MIC (as a rule, the smallest concentration in the dilution series that meets the test's criterion for growth inhibition) is 16 to 32 µg/mL (≈ 24.7 to 49.5 µM) in the assay with Enterococcus faecalis; 16 to 32 µg/mL (≈ 24.7 to 49.5 µM) against Staphylococcus aureus [5]; over 32 µg/mL against Shigella flexneri; over 32 µg/mL in the assay on Klebsiella pneumoniae; over 32 µg/mL in assay [6]; over 32 µg/mL against Enterobacter cloacae. In addition, the MIC against Staphylococcus aureus [7] was 16 to 32 µg/mL (≈ 24.7 to 49.5 µM); in the assay with Staphylococcus aureus [8] it was over 32 µg/mL; against Acinetobacter baumannii, over 32 µg/mL; with Pseudomonas aeruginosa it was 16 µg/mL (≈ 24.7 µM); in the assay on Escherichia coli [11] it was 16 µg/mL (≈ 24.7 µM); against Staphylococcus aureus [12], over 32 µg/mL. In addition, the MIC in the assay with Escherichia coli [13] is 16 µg/mL (≈ 24.7 µM); against Enterococcus faecium it was at least 32 µg/mL; against Citrobacter freundii, over 32 µg/mL. Besides, the inhibition result in the assay on Escherichia coli [3] is “Active”. Moreover, in the assay on Escherichia coli [4], the inhibition result is “inactive”. Further, in assay [9], the outcome was Active.
